ChEMBL document CHEMBL1157379, “Transcriptional response of Candida parapsilosis following exposure to farnesol” (2007)

What was measured:
Format in all cases: functional
Candida parapsilosis [1] = test: Decrease in CGD gene ortholog accession number orf19.7325 expression in Candida parapsilosis CLIB214 at 50 uM after 2 hrs by microarray based transcriptional profiling relative to control
Outline: (§1)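 Strain CLIB214 grown overnight in YPD at 30°C, diluted to A600 0.2 in fresh YPD at 30°C. After 4 h (A600 0.8), farnesol (40 mM methanol stock) added to 50 μM final, or an equal methanol volume as control; cells harvested 2 h later. RNA was accepted only with a 28S/18S ratio of 1.6–2.2. Cy3/Cy5-dCTP-labelled cDNA was made from 25 μg total RNA. Hybridisation was to duplicate-spotted 68-mer oligo arrays (3,849 genes) at 42°C for about 16 h. Six individual comparisons.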

Candida parapsilosis [2] = test: Decrease in PCL7 gene expression in Candida parapsilosis CLIB214 at 50 uM after 2 hrs by microarray based transcriptional profiling relative to control; outline: as §1
Candida parapsilosis [3] = test: Increase in PLB3 gene expression in Candida parapsilosis CLIB214 at 50 uM after 2 hrs by microarray based transcriptional profiling relative to control
Outline: (§2)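 Strain grown overnight in YPD at 30°C, diluted to A600 0.2 in YPD at 30°C; farnesol (40 mM methanol stock) added at 4 h (A600 0.8), final 50 μM; methanol-only control. Cells collected 2 h later for RNA. Labelled cDNA from 25 μg total RNA (Cy3/Cy5-dCTP) hybridized to 68-mer oligo arrays at 42°C ~16 h; six individual comparisons analysed statistically.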

Candida parapsilosis [4] = test: Decrease in ARG11 gene expression in Candida parapsilosis CLIB214 at 50 uM after 2 hrs by microarray based transcriptional profiling relative to control
Outline: (§3)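 Cells in YPD at 30°C treated with 50 μM farnesol at 4 h, with a methanol control. RNA harvested 2 h later and kept only if 28S/18S ratio was 1.6–2.2 with no degradation. 25 μg total RNA oligo-dT primed and labeled with Cy3/Cy5-dCTP. Labeled cDNA hybridized about 16 h at 42°C to duplicate-spotted 68-mer oligo arrays. Six individual comparisons analyzed statistically.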

Candida parapsilosis [5] = test: Decrease in CGD gene ortholog accession number orf19.3434 expression in Candida parapsilosis CLIB214 at 50 uM after 2 hrs by microarray based transcriptional profiling relative to control; outline: as §3
Candida parapsilosis [6] = test: Increase in KRE30 gene expression in Candida parapsilosis CLIB214 at 50 uM after 2 hrs by microarray based transcriptional profiling relative to control; outline: as §2
Candida parapsilosis [7] = test: Decrease in CGD gene ortholog accession number orf19.2366 expression in Candida parapsilosis CLIB214 at 50 uM after 2 hrs by microarray based transcriptional profiling relative to control; outline: as §3
Candida parapsilosis [8] = test: Decrease in CGD gene ortholog accession number orf19.5022 expression in Candida parapsilosis CLIB214 at 50 uM after 2 hrs by microarray based transcriptional profiling relative to control; outline: as §3
Candida parapsilosis [9] = test: Increase in CGD gene ortholog accession number orf19.1953 expression in Candida parapsilosis CLIB214 at 50 uM after 2 hrs by microarray based transcriptional profiling relative to control; outline: as §1
Candida parapsilosis [10] = test: Antifungal activity against Candida parapsilosis CLIB214 assessed as growth inhibition at 50 uM added after 8 hrs of bacterial growth measured after 2 hrs; settings: Lodderomyces parapsilosis
Outline: (§4)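 Overnight YPD culture at 30°C diluted to A600 0.2 in YPD. Farnesol added to 50 μM final at 2, 4, 6 or 8 h of growth (A600 about 0.8 at 4 h, 2.3 at 6 h, 6 at 8 h). Growth compared with methanol controls by A600 or cell counts.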

Candida parapsilosis [11] = test: Decrease in CGD gene ortholog accession number orf19.4253 expression in Candida parapsilosis CLIB214 at 50 uM after 2 hrs by microarray based transcriptional profiling relative to control; outline: as §3
Candida parapsilosis [12] = test: Decrease in CGD gene ortholog accession number orf19.1608 expression in Candida parapsilosis CLIB214 at 50 uM after 2 hrs by microarray based transcriptional profiling relative to control; outline: as §3
Candida parapsilosis [13] = test: Antifungal activity against Candida parapsilosis CLIB214 assessed as growth inhibition at 50 uM added after 6 hrs of bacterial growth measured after 4 hrs; settings: Lodderomyces parapsilosis; outline: as §4
Candida parapsilosis [14] = test: Decrease in PGA55 gene expression in Candida parapsilosis CLIB214 at 50 uM after 2 hrs by microarray based transcriptional profiling relative to control; outline: as §1
Candida parapsilosis [15] = test: Decrease in CGD gene ortholog accession number orf19.4372 expression in Candida parapsilosis CLIB214 at 50 uM after 2 hrs by microarray based transcriptional profiling relative to control; outline: as §3
Candida parapsilosis [16] = test: Increase in HAS1 gene expression in Candida parapsilosis CLIB214 at 50 uM after 2 hrs by microarray based transcriptional profiling relative to control; outline: as §2
Candida parapsilosis [17] = test: Decrease in CGD gene ortholog accession number orf19.4210 expression in Candida parapsilosis CLIB214 at 50 uM after 2 hrs by microarray based transcriptional profiling relative to control; outline: as §3
Candida parapsilosis [18] = test: Increase in GenBank accession number NP_983467.1 expression in Candida parapsilosis CLIB214 at 50 uM after 2 hrs by microarray based transcriptional profiling relative to control; outline: as §2
Candida parapsilosis [19] = test: Increase in ALS2 gene expression in Candida parapsilosis CLIB214 at 50 uM after 2 hrs by microarray based transcriptional profiling relative to control; outline: as §1
Candida parapsilosis [20] = test: Increase in CDC20 gene expression in Candida parapsilosis CLIB214 at 50 uM after 2 hrs by microarray based transcriptional profiling relative to control; outline: as §1
Candida parapsilosis [21] = test: Decrease in CGD gene ortholog accession number orf19.5683 expression in Candida parapsilosis CLIB214 at 50 uM after 2 hrs by microarray based transcriptional profiling relative to control; outline: as §3
Candida parapsilosis [22] = test: Decrease in CGD gene ortholog accession number orf19.2892 expression in Candida parapsilosis CLIB214 at 50 uM after 2 hrs by microarray based transcriptional profiling relative to control; outline: as §3
Candida parapsilosis [23] = test: Decrease in GenBank accession number XP_457879.1 expression in Candida parapsilosis CLIB214 at 50 uM after 2 hrs by microarray based transcriptional profiling relative to control; outline: as §1
Candida parapsilosis [24] = test: Increase in RPS6A gene expression in Candida parapsilosis CLIB214 at 50 uM after 2 hrs by microarray based transcriptional profiling relative to control; outline: as §2
Candida parapsilosis [25] = test: Increase in CGD gene ortholog accession number orf19.5847 expression in Candida parapsilosis CLIB214 at 50 uM after 2 hrs by microarray based transcriptional profiling relative to control; outline: as §1
Candida parapsilosis [26] = test: Increase in GenBank accession number NP_943645.1 expression in Candida parapsilosis CLIB214 at 50 uM after 2 hrs by microarray based transcriptional profiling relative to control; outline: as §2
Candida parapsilosis [27] = test: Antifungal activity against Candida parapsilosis CLIB214 assessed as growth inhibition at 50 uM added after 8 hrs of bacterial growth measured after 4 hrs; settings: Lodderomyces parapsilosis; outline: as §4
Candida parapsilosis [28] = test: Increase in NIT2 gene expression in Candida parapsilosis CLIB214 at 50 uM after 2 hrs by microarray based transcriptional profiling relative to control; outline: as §2

CC(C)=CCC/C(C)=C/CC/C(C)=C/CO [FARNESOL]
fold change (FC) (Candida parapsilosis [1]): 1.67 | fold change (FC) (Candida parapsilosis [2]): 1.75 | fold change (FC) (Candida parapsilosis [3]): 1.66 | fold change (FC) (Candida parapsilosis [4]): 1.56 | fold change (FC) (Candida parapsilosis [5]): 1.8 | fold change (FC) (Candida parapsilosis [6]): 2.24 | fold change (FC) (Candida parapsilosis [7]): 3.21 | fold change (FC) (Candida parapsilosis [8]): 1.85 | fold change (FC) (Candida parapsilosis [9]): 1.77 | inhibition at 50 µM (Candida parapsilosis [10]): 9.5% | fold change (FC) (Candida parapsilosis [11]): 1.63 | fold change (FC) (Candida parapsilosis [12]): 1.62 | inhibition at 50 µM (Candida parapsilosis [13]): 49% | fold change (FC) (Candida parapsilosis [14]): 1.76 | fold change (FC) (Candida parapsilosis [15]): 1.67 | fold change (FC) (Candida parapsilosis [16]): 1.7 | fold change (FC) (Candida parapsilosis [17]): 1.79 | fold change (FC) (Candida parapsilosis [18]): 3.16 | fold change (FC) (Candida parapsilosis [19]): 1.61 | fold change (FC) (Candida parapsilosis [20]): 1.51 | fold change (FC) (Candida parapsilosis [21]): 1.51 | fold change (FC) (Candida parapsilosis [22]): 1.69 | fold change (FC) (Candida parapsilosis [23]): 1.71 | fold change (FC) (Candida parapsilosis [24]): 1.61 | fold change (FC) (Candida parapsilosis [25]): 1.89 | fold change (FC) (Candida parapsilosis [26]): 2.05 | inhibition at 50 µM (Candida parapsilosis [27]): 16% | fold change (FC) (Candida parapsilosis [28]): 1.86
